ZTA DNA inh: ZTA (EBV) inhibition in EBNA-1 counter-screen; ZTA-DNA binding, fluorescence polarization; actives 0.15% (n = 320,000); inhibition, % at 11 µM; P03206; in the data active = inhibition above about 33%
Target sequence (P03206 whole entry, looked up): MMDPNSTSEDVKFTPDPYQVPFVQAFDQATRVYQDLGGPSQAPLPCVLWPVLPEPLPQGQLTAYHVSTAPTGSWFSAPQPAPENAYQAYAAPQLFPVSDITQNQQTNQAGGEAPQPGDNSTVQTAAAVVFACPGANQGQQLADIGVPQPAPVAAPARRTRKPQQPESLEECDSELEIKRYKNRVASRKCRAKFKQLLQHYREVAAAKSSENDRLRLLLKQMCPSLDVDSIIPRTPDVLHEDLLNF
FID counter: displaces DNA intercalator in HCV helicase counter-screen; AID 1845; inhibition, % at 7.9 µM; actives 0.17% (n = 290,000); DNA fluorescent intercalator displacement, fluorescence; in the data active = inhibition above about 37%;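 note: 0% = vehicle and 100% = reference compound; higher means more ethidium bromide displaced from hairpin DNA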
GPR7 antag: antagonists of human GPR7 (neuropeptides B/W receptor 1) | P48145 | GPR7-expressing cells, fluorescence antagonist assay | inhibition, % at 4.4 µM | actives 1.1% (n = 290,000) | AID 1861; in the data active = inhibition above about 16%, passing the limit was not always enough;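 note: cells stimulated with the agonist NPW; 0% = agonist with vehicle and 100% = vehicle without agonist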
Target sequence (P48145 whole entry, looked up): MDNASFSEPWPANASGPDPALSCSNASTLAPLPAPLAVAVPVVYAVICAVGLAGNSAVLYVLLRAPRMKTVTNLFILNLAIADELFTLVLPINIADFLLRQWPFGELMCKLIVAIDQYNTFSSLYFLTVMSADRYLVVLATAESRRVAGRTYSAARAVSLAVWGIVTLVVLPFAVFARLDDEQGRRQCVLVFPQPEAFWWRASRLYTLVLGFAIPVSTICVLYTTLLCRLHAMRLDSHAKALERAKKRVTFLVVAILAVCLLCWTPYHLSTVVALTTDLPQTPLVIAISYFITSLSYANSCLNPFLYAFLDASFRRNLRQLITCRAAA
NS3 helicase inh: HCV NS3 helicase inhibition; inhibition, % at 10.9 µM; NS3 helicase DNA unwinding, Cy5 molecular beacon fluorescence; actives 0.56% (n = 290,000); AID 1800;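 active = inhibition above the mean of all tested compounds plus 3 SD, set per campaign, cut at about 35% in these data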;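 note: 0% = DMSO wells and 100% = thioflavine S control wells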
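Test system: hepatitis C virus NS3 helicase domain fragment enzyme. Also added: annealed dual-labelled DNA beacon duplex, ATP-started. Timing: 60 min unwinding reaction at 25 °C after ATP addition. Technique: Cy5 fluorescence. Measure: % inhibition of unwinding.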
EBNA-1 inh: blocks EBNA-1 binding to DNA; EBNA-1 DNA binding, fluorescence polarization; inhibition, % at 14.8 µM; actives 0.34% (n = 300,000); AID 1950; in the data active = inhibition above about 28%
EBNA-1 confirm: EBNA-1 (EBV) inhibition, confirmation; inhibition, % at 14.8 µM; AID 2292; shares compounds with EBNA-1 inh; Recombinant EBNA-1 DBD, Cy5-DNA fluorescence polarization; actives 35% (n = 830);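 active = mean inhibition across replicates above a set limit taken from the earlier primary screen, cut at about 28% in these data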;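 note: plate controls were EBNA-1 protein with DMSO for no effect and wells lacking EBNA-1 for full effect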
ZTA counter trip: counter-screen for EBNA-1 inhibitors: Epstein-Barr virus ZTA inhibitors, triplicate; shares compounds with EBNA-1 inh; Zta-ZRE DNA binding, Cy5 fluorescence polarization; inhibition, % at 11.1 µM; 830 tested, under 10 active; AID 2328;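 active = mean inhibition over triplicates above a set limit taken from the primary EBNA-1 screen, cut at about 37% in these data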;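 note: purified full length Zta protein with Cy5 labeled ZRE DNA probe; 0% = Zta with DMSO and 100% = wells lacking Zta protein; inhibitors lower polarization by freeing the labeled DNA probe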
Active calls of the source: *; · = no result given. This is a sample that favours compounds with a hit; in the whole collection about 2% have one here.

SMILES	ZTA DNA inh	FID counter	GPR7 antag	NS3 helicase inh	EBNA-1 inh	EBNA-1 confirm	ZTA counter trip
Cn1c(=Nc2ccc(N3CCOCC3)cc2)ccc2ccccc21	-7	2	1	0	-3	·	·
CCOc1ccc(C2NCCc3cc(OC)c(OC)cc32)cc1OC (stereo unspecified)	3	-5	-6	1	4	·	·
COc1ccccc1-c1cc(C(=O)N2CCCC2)no1	5	-24	-13	10	7	·	·
CCOC(=O)c1ccc(NC(=O)c2nc(S(=O)(=O)Cc3ccccc3)ncc2Cl)cc1	6	-22	22	-18	4	·	·
COc1ccc(NC(=O)c2ccc(C(=O)Nc3ccc(OC)cc3OC)cc2)c(OC)c1	-7	-5	-19	3	56*	51*	10
CCCc1cc2c(cc1NC(=O)c1ccc(Br)cc1)OCO2	-3	-7	1	-7	33*	0	-8
Cc1ccc(CNC(=O)CCC(=O)Nc2nnc(C(C)C)s2)cc1	1	-31	-2	-3	4	·	·
C/C(=N/NC(=O)c1ccncc1)c1ccc(NC(=O)c2ccc(Cl)cc2Cl)cc1	2	-30	3	12	37*	31*	9
N#Cc1ccsc1NC(=O)COC(=O)c1ccc(NC(N)=O)cc1	5	1	0	10	-12	·	·
COc1ccc2cc(/C=N/NC(=O)c3ccc(CN(c4ccc(C)c(C)c4)S(C)(=O)=O)cc3)c(Cl)nc2c1	-3	-10	0	-1	53*	24	14
COc1ccc(-n2nc(C(=O)Nc3ccc4c(c3)OCO4)c3ccccc3c2=O)c(OC)c1	-15	2	-2	-6	29*	35*	-8
Cn1c(CNC(=O)c2ccc(Cl)c(Cl)c2)nnc1SCC(=O)Nc1sc2c(c1C#N)CCCC2	9	-10	-6	2	31*	39*	-8
COC(=O)c1ccc(Nc2cc(C)nc(-c3ccccc3O)n2)cc1	-3	3	3	4	29*	0	-4
CSc1nc2ccc(NC(=O)c3ccc(Cl)s3)cc2s1	-6	0	-17	11	38*	34*	3
O=c1oc2c(O)c(O)cc3c(=O)oc4c(O)c(O)cc1c4c23	26	5	-9	31	39*	47*	37*
CC(=O)c1ccc(-c2ccc(C(=O)N(C)c3c(N)n(Cc4ccccc4)c(=O)[nH]c3=O)o2)cc1	-15	·	·	·	2	·	·
COc1ccc(CC2(CO)CCN(Cc3ccc(NC(C)=O)cc3)CC2)cc1	4	6	-20	-7	46*	0	5
O=C(Cn1nnc(-c2ccccc2NC(=O)c2cccs2)n1)Nc1ccccc1	3	-1	-15	0	28*	47*	2
NC(=O)c1cc(-c2ccccc2)sc1NC(=O)Cc1ccc(S(=O)(=O)N2CCOCC2)s1	-5	-5	-4	-9	31*	53*	3
O=C(Cc1ccc(S(=O)(=O)N2CCOCC2)s1)Nc1ccccc1Br	11	-9	-5	-2	-5	·	·
Cc1cc(NC(=O)CSc2nc(-c3ccc(Cl)cc3)cs2)no1	15	-2	-8	-7	40*	7	-12
O=C(NCc1cccnc1)C(=O)NCC1OCCCN1S(=O)(=O)c1ccc(F)cc1 (stereo unspecified)	-4	-12	-14	-3	-8	·	·
Cc1cccc(/C=N/NC(=O)c2cc3c(s2)-c2ccccc2CC3)c1	9	1	-3	-7	132*	-4	5
C/C(=N\NC(=O)c1c(Br)cnn1C)c1ccc(NC(=O)c2ccc(F)cc2)cc1	-12	-2	-8	3	50*	69*	1
O=C(CCC(=O)Nc1ccc(Br)cc1)N/N=C/c1ccc(O)cc1	11	-1	12	5	28*	1	7
SMILES	ZTA DNA inh	FID counter	GPR7 antag	NS3 helicase inh	EBNA-1 inh	EBNA-1 confirm	ZTA counter trip
COc1ccccc1C(=O)Nc1ccc(-c2nnn(CC(=O)NCc3ccco3)n2)cc1	3	-3	-10	-2	42*	52*	19
c1cc2ccc3ccc(-n4cnnn4)c4ccc(c1)c2c34	27	-4	5	0	34*	35*	22
NS(=O)(=O)c1ccc(CCNS(=O)(=O)c2ccc3c(c2)NC(=O)CO3)cc1	-2	-9	6	-5	-1	·	·
CCC(Cc1ccccc1)NS(=O)(=O)c1ccc2c(c1)NC(=O)C(C)S2 (stereo unspecified)	-5	-23	-11	-17	-2	·	·
O=P(c1ccccc1)(c1ccccc1)c1cc(Br)cc(Br)c1OCCO	7	-40	-6	-8	6	·	·
Cc1ccc2nc(-c3cccc(NC(=O)c4ccc5c(c4)OCCO5)c3)oc2c1	19	5	-11	-2	35*	23	7
CCCOc1ccc(C(F)(F)F)cc1NC(=O)CCc1c(C)noc1C	5	·	·	·	·	·	·
CCC1(CC)NC(=O)N(CC(=O)OCc2nc3cc(C(=O)OC)ccc3c(=O)[nH]2)C1=O	2	·	·	·	·	·	·
Cc1ccc(C(=O)CSc2nc(C)cc(SCc3nnc(-c4ccccc4)o3)n2)cc1	-6	1	-1	8	28*	23	10
CCC(=O)Nc1cc(Cl)ccc1N1CCN(C(=O)CC)CC1	-12	-6	-7	2	-14	·	·
COC(=O)c1cc(S(=O)(=O)N2CCOCC2)c(Cl)cc1N1CCOCC1	0	-2	-6	-6	-3	·	·
Cc1oc(-c2cccc(Cl)c2)nc1CN1CCC(C(=O)NCc2ccco2)CC1	3	23	-5	-24	10	·	·
CC(C)n1cc(/C=N\NC(=O)c2cc3c(ccc4ccccc43)o2)c2ccccc21	·	4	-9	8	·	·	·
COc1ccc(-n2c(SCC(=O)NCCCN3CCCC3=O)nnc2C(C)N2CCCCC2)cc1 (stereo unspecified)	-3	-6	-6	-6	41*	2	0
CCN(CC(=O)NCc1cccs1)C(=O)c1ccc(S(=O)(=O)N(CC)c2ccccc2)cc1	-1	·	·	·	·	·	·
Cc1ccc(S(=O)(=O)N(C(=N)N)c2nc(N(C)C)nc(N(C)C)n2)cc1	6	-38	-1	-2	31*	5	5
O=C(O)c1ccccc1-c1ccccc1C(=O)Nc1ccc(F)cc1	1	-3	2	3	-13	·	·
COc1ccc2cc(/C=N/NC(=O)CN(c3ccccc3)S(=O)(=O)c3ccccc3)c(Cl)nc2c1	-4	-11	-1	3	35*	7	-10
O=C(NN1C(=O)c2ccc3c4c(ccc(c24)C1=O)CC3)c1ccc(Br)cc1	-7	3	-14	-3	55*	6	9

High-throughput results from PubChem BioAssay.
